Screening results from PubChem BioAssay.
Sampled rows, rich in hits. Any-hit rate of the full collection: about 2.5%.
dFosB act-1 = activators of mouse delta FosB homodimer. 0.99% of 340,000 active. P13346. purified delta FosB, TAMRA-CDK5 oligo fluorescence polarization; percent of positive-control signal above neutral wells. AID 493131. activation, % at 25 µM;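 active = mean activation above about 17%, with every replicate also reaching it, limit read from the data, passing the limit was not always enough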
VIM-2 inhibitor = inhibitors of Pseudomonas aeruginosa VIM-2 metallo-beta-lactamase | inhibition, % at 5.6 µM | purified VIM-2, nitrocefin hydrolysis, epi-absorbance fluorescence | 0.89% of 290,000 active;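 active = inhibition above the mean of all tested compounds plus 3 SD, cutoff set per screening run, cut at about 7.5% in these data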;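 also: red hydrolysis product quenches plate fluorescence so inhibitors raise well fluorescence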
HTR2A ag = mouse HTR2A agonism via beta-arrestin recruitment; activation, % at 7.6 µM; 0.66% of 360,000 active; CHO-K1 mHTR2A beta-arrestin complementation, luminescence; percent of 30 µM serotonin response; P35363;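 active = activation above a run cutoff, the mean activation of all tested compounds plus 3 SD, cut at about 14% in these data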
Target sequence (P35363 whole entry, looked up): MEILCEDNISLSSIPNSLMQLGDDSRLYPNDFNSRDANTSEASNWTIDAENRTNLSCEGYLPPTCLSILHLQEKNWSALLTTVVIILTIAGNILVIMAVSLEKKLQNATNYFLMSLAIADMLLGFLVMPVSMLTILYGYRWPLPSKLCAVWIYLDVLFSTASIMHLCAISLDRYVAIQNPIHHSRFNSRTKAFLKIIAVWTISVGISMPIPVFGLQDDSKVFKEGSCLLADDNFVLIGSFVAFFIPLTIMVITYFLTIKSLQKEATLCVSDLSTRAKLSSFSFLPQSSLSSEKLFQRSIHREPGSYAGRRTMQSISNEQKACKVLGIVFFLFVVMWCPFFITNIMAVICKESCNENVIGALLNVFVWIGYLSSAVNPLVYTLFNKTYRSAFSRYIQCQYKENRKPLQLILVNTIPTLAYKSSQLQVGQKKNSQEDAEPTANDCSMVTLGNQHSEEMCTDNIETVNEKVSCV
IMP-1 inh = blocks Pseudomonas aeruginosa IMP-1 metallo-beta-lactamase | purified IMP-1, nitrocefin hydrolysis, epi-absorbance fluorescence | inhibition, % at 5.6 µM | AID 1556 | 0.45% of 290,000 active;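 active = inhibition above the mean plus 3 SD of all compounds in the same screening run, cut at about 4.5% in these data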
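Test system: recombinant IMP-1 enzyme, purified / Medium: HEPES buffer pH 7.1 with ZnSO4 and Brij 35 / Doses: single dose, 5.6 µM / Times: 25 °C, 15 min preincubation, 25 min reaction / Detection: Epi-absorbance via hydrolysed-nitrocefin quenching of white-plate fluorescence, 480/530 nm, EDTA stop / Evaluation: percent inhibition from optical density relative to buffer-blank wells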
dFosB act-2 = activators of mouse delta FosB homodimer DNA binding; activation, % at 24.9 µM; 2,400 tested, under 10 active; shares compounds with dFosB act-1; purified delta FosB, TAMRA-CDK5 oligo fluorescence polarization; normalised: neutral wells 0, positive control 100;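 active = highest replicate activation at or above 34% and every replicate reaching that threshold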;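 also: higher polarization means more probe DNA bound by delta FosB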
Each line names hits and unclear results; the compound was inactive in the other large screens (follow-up assays come after a bar, where shown).

CN(C)CCSc1nc(N)c2c3c(sc2n1)CN(C)CC3	dFosB act-1 25.4 | dFosB act-2 inactive
CCCCn1c(Cc2ccccc2)n[nH]c1=S	none
O=C(Cc1cccc2ccccc12)N/N=C/c1ccc(F)cc1	none
COC(=O)c1sccc1NC(=O)C1C2C=CC(O2)C1C(=O)O (stereo not drawn)	none
CC(=O)OCCNC(=O)c1cc2ccccc2oc1=O	none
COc1cc2[nH]c(=O)n(Cc3ccc(C(=O)NCCCN4CCN(C)CC4)cc3)c(=O)c2cc1OC	dFosB act-1 32 | dFosB act-2 inactive
O=C(NNc1ccccc1[N+](=O)[O-])Nc1ccc(Cl)c(Cl)c1	dFosB act-1 29 | dFosB act-2 inactive
Cc1cccc(N(CC(=O)Nc2ccc(F)cc2)S(C)(=O)=O)c1	none
Cc1occc1C(=O)N/N=C/c1ccc(OCc2ccccc2)cc1	dFosB act-1 30 | dFosB act-2 inactive
CN(c1ccccc1)S(=O)(=O)c1ccc(Cl)c(C(=O)Nc2ccc(-c3nc4ccccc4[nH]3)cc2)c1	dFosB act-1 44 | dFosB act-2 inactive
Cc1ccccc1NC(=O)COC(=O)c1ccc2c(c1)OCCO2	none (no result: VIM-2 inhibitor, IMP-1 inh)
CC1(C(=O)NS(=O)(=O)c2ccc(Cl)s2)CCN1C(=O)Cc1ccc(Cl)cc1Cl (stereo not drawn)	none (no result: dFosB act-1, VIM-2 inhibitor, IMP-1 inh)
COc1ccc2c(Cl)c(C(=O)OCC(=O)c3ccc4c(c3)NC(=O)CO4)sc2c1Cl	none
O=C1COc2ccc(C(=O)COC(=O)c3sc4ccccc4c3Cl)cc2N1	dFosB act-1 94 | dFosB act-2 inactive
COc1ccc(S(=O)(=O)N2CCCCCC2)cc1	none
COc1ccccc1NC(=O)Nc1nnc(Cc2ccccc2F)s1	none
CC(=O)Nc1ccc(NC(=O)c2ccc(COc3ccccc3Br)o2)cc1	dFosB act-1 69 | dFosB act-2 inactive
COc1ccccc1NC(=O)Nc1nnc(CC(=O)Nc2cccc(C)c2)s1	dFosB act-1 32 | dFosB act-2 inactive
Cc1cc(C(=O)N/N=C/c2cc(Br)cc(Br)c2OC(=O)c2cccc(F)c2)n[nH]1	dFosB act-1 53 | dFosB act-2 inactive
COc1ccc(C(CCN2CCN(c3ccccc3)CC2)c2c(OC)cc(OC)c3c(-c4ccccc4)cc(=O)oc23)cc1 (stereo not drawn)	dFosB act-1 20 (no result: VIM-2 inhibitor, IMP-1 inh) | dFosB act-2 inactive
Nc1c(C(=O)NCc2ccc3c(c2)OCO3)nnn1Cc1cccc(F)c1	none
CC(C)C[C@H]1CN([C@@H](Cc2ccccc2)CN2CCC[C@H]2CN2C(=O)C(=O)NC[C@@H]2Cc2ccc(O)cc2)C(=O)C(=O)N1CCc1ccccc1	none (no result: dFosB act-1, VIM-2 inhibitor, IMP-1 inh)
O=C(COC(=O)c1ccc2c(c1)C(=O)N(Cc1ccncc1)C2=O)Nc1cccc2ccccc12	dFosB act-1 27.4 | dFosB act-2 inactive
O=C(CNS(=O)(=O)c1ccc(Br)s1)N1CCN(c2ccc(F)cc2)CC1	none
Cc1ccc(NCc2nnc(SCC(=O)c3ccc4c(c3)OCCO4)o2)c(C)c1	dFosB act-1 29 | dFosB act-2 inactive
COc1ccc(NC(=O)Cn2nnc(C(=O)NCc3cccs3)c2N)cc1Cl	dFosB act-1 35 | dFosB act-2 inactive
Cc1cc(C)n2nc(SCC(=O)NC(=O)c3ccccc3Cl)nc2n1	none (no result: VIM-2 inhibitor, IMP-1 inh)
CCC(=O)Nc1nnc(S(=O)(=O)N(C)c2ccccc2)s1	none
C=CCn1c(-c2ccoc2C)n[nH]c1=S	none
CC(=O)c1sc(NC(=O)C2CCCN2S(=O)(=O)c2ccccc2F)nc1C (stereo not drawn)	dFosB act-1 20.8 (no result: VIM-2 inhibitor, IMP-1 inh) | dFosB act-2 inactive
Cc1ccccc1NC(=O)Cc1nnc(NC(=O)Nc2ccccc2F)s1	dFosB act-1 52 | dFosB act-2 inactive
Cc1ccccc1OCCOc1cccc(/C=N/NC(=O)Cc2nnc(N)s2)c1	dFosB act-1 49 | dFosB act-2 inactive
O=C(Nc1ccc(S(=O)(=O)Nc2cnc3ccccc3n2)cc1)c1cccc(OC(F)F)c1	dFosB act-1 57 | dFosB act-2 inactive
O=C(Nc1ccc(Cl)cc1)Nc1nnc(CSCc2ccc(Cl)cc2)s1	dFosB act-1 19 | dFosB act-2 inactive
Cc1cccc(NC(=O)c2ccc(S(=O)(=O)NCc3ccco3)cc2)n1	dFosB act-1 33.1 (no result: VIM-2 inhibitor, IMP-1 inh) | dFosB act-2 inactive
CC(=O)Nc1sc(C)c(C)c1C(=O)OCC(=O)Nc1cc(S(C)(=O)=O)ccc1Cl	dFosB act-1 56 | dFosB act-2 inactive
O=C(Cc1ccccc1F)Nc1nc(-c2cccnc2)cs1	dFosB act-1 39 | dFosB act-2 inactive
Cc1cc(NC(=O)Cn2c(=O)n(Cc3ccccc3)c(=O)c3ccccc32)no1	dFosB act-1 52 | dFosB act-2 inactive
CC(OC(=O)CCc1nc2ccccc2c(=O)[nH]1)C(=O)c1ccc(C(C)(C)C)cc1 (stereo not drawn)	none
O=C(Cc1c(Cl)cccc1Cl)NCCc1ccc(Cl)cc1	dFosB act-1 20.1 | dFosB act-2 inactive
CC1CCN(C(=O)C2CCC(C)(C(=O)O)C2(C)C)CC1 (stereo not drawn)	none
CCNC(=O)C1(C)CCCN1C(=O)c1c(F)cccc1F (stereo not drawn)	none (no result: dFosB act-1, VIM-2 inhibitor, IMP-1 inh)
CCCCCNC(=O)c1nc(-c2c(F)cccc2F)oc1-c1ccccc1	none (no result: dFosB act-1, VIM-2 inhibitor, IMP-1 inh)
Cc1cc(C)c2nc(-c3ccccn3)cc(C(=O)NCc3ccc(S(N)(=O)=O)cc3)c2c1	dFosB act-1 65 | dFosB act-2 inactive
CC(CC(F)(F)F)N1CCC(n2nccc2NC(=O)CCCc2ccccc2)CC1 (stereo not drawn)	none
COc1cccc(NC(=O)CSc2nc3ncc(Br)cc3[nH]2)c1	dFosB act-1 inconclusive
CC(C)C[C@H]1CNC(=O)C(=O)N1C[C@H](Cc1ccc(O)cc1)NC(=O)Cc1ccccc1	none (no result: dFosB act-1, VIM-2 inhibitor, IMP-1 inh)
CCCCCc1cc(=O)oc2c(C(CCN3CCCC(C)C3)c3ccc4c(c3)OCO4)c(OC)cc(OC)c12 (stereo not drawn)	dFosB act-1 32 (no result: VIM-2 inhibitor, IMP-1 inh) | dFosB act-2 inactive
Cc1ccc(NC(=O)Cn2nc([N+](=O)[O-])c(Br)c2C)cc1C	dFosB act-1 49.2 | dFosB act-2 inactive
O=C(CN1CCOCC1)Nc1nc(-c2ccccc2)cs1	none
Cc1nc(Cn2c3ccc(NC(=S)NC4CCCCC4)cc3c(=O)n2C)cs1	none (no result: dFosB act-1, VIM-2 inhibitor, IMP-1 inh)
COc1ccccc1CC(=O)N1CCCC1	none
COc1ccccc1NC(=O)NNC(=O)c1ccc(-c2ccccc2)cc1	none
CNC(=S)N/N=C(\C)c1cccc([N+](=O)[O-])c1	none
